Measurements of several laboratories.
Compare with care: the assays were run in different laboratories.
Cell line: MCF7
Effect on: cell growth or viability

SMILES	method	time	IC50
O=C(C=Cc1ccc(O)c(O)c1)OCc1ccccc1	MTT	–	85.2 µM
COc1ccc(-c2cc(-c3c(OC)cccc3OC)c3c(=O)[nH]c(=O)[nH]c3n2)cc1	MTT	48 h	32.3 µM
COc1cc2ncnc(N(C)c3ccc4c(c3)/C(=C/c3cccc(Cl)c3)C(=O)N4C)c2cc1OC	MTT	–	6.53 µM
COc1ccc(-c2cc(-c3cccc(Br)c3)c3c(=O)n(C)c(=O)n(C)c3n2)cc1	MTT	48 h	13.5 µM
Cc1nc(Nc2ccc3c(c2)CC(=O)N3)c2ccccc2n1	MTT	–	31.3 µM
Cc1ccc(-c2cc(-c3ccc(Cl)c(F)c3)c3c(=O)n(C)c(=O)n(C)c3n2)cc1	MTT	48 h	37 µM
Cc1nc(N(C)c2ccc3c(c2)/C(=C/c2ccccc2Cl)C(=O)N3C)c2ccccc2n1	MTT	–	10.8 µM
CN(Cc1cnc2nc(N)nc(N)c2n1)c1ccc(C(=O)N[C@@H](CCC(=O)O)C(=O)O)cc1	MTT	–	19 µM
Cc1ccc(-c2cc(-c3c(Cl)cccc3Cl)c3c(=O)n(C)c(=O)n(C)c3n2)cc1	MTT	48 h	6.41 µM
C=CC(=O)Nc1cc(Nc2nccc(-c3cn(C)c4ccccc34)n2)c(OC)cc1N(C)CCN(C)C	MTS	72 h	8.34 µM
Cc1nc(Nc2ccc3c(c2)/C(=C/c2ccccc2)C(=O)N3Cc2ccccc2)c2ccccc2n1	MTT	–	11.6 µM
O=C(C=Cc1ccccc1)Nc1cc(-c2ccnc(N3CCC(O)CC3)c2)ccn1	MTT	72 h	2.51 µM
COc1cc2c3c(n(CCCNCCO)c(=O)c2cc1OC)-c1nc2c(cc1C3=O)OCO2	–	72 h	0.369 µM
Cc1ccc(-c2cc(-c3ccc(Cl)cc3)c3c(=O)n(C)c(=O)n(C)c3n2)cc1	MTT	48 h	7.49 µM
O=C(CCn1c(=O)ccc2ccccc21)N1CCOCC1	MTT	48 h	9.77 µM
Cc1nc(N(Cc2ccccc2)c2ccc3c(c2)/C(=C/c2ccccc2)C(=O)N3Cc2ccccc2)c2ccccc2n1 (mixture of isomers)	MTT	–	0.89 µM
CC(C)NCC(COc1cccc2ccccc12)OC(=O)C=Cc1ccc(O)c(O)c1 (centres unmarked)	MTT	–	5.37 µM
COc1cc2c3c(n(CCCn4ccnc4)c(=O)c2cc1OC)-c1nc2c(cc1C3=O)OCO2	–	72 h	0.372 µM
Cc1ccc(-c2cc(-c3ccc(N(C)C)cc3)c3c(=O)n(C)c(=O)n(C)c3n2)cc1	MTT	48 h	15.8 µM
Cc1nc(Nc2ccc3c(c2)C(C)(C)C(=O)N3C)c2ccccc2n1	MTT	–	36.3 µM
